Screening data (PubChem)
Runt-SMMHC FRET: inhibitors of human RUNX1 Runt domain binding to CBFb-SMMHC; Q01196+Q13951; Cerulean-Runt/Venus-CBFb-SMMHC FRET ratio 530/480, 1 h; inhibition, % at 20 µM; 0.74% of 220,000 active; AID 1434;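 active = mean inhibition across duplicate retests at 20 µM reaching about 50%, limit read from the data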;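 note: 0% = DMSO wells and 100% = wells with excess untagged CBFb-SMMHC; inhibitors lower the FRET ratio by blocking Runt binding to CBFb-SMMHC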
MEX-5 binding: C. elegans MEX-5 TCR-2 RNA binding activity. activity score (negative = inhibition of binding), % at 10 µM. Q9XUB2. MEX-5/FITC-TCR2 RNA binding, fluorescence polarization; stronger effect = lower value. 0.38% of 300,000 active;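 active = inhibition past about -25% in most replicates, and total fluorescence under double the plate's negative control median, limit read from the data; inconclusive = replicates evenly split on the limit, or fluorescence at least double controls; inactive = too little inhibition in most replicates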;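 note: 0% = DMSO and -100% = 5 µM competing unlabeled TCR2 RNA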
LANA-H2A inh: blocks KSHV LANA binding to histone H2A/H2B | Q9QR71 | cell-free LANA-H2A/H2B peptide, fluorescence polarization | inhibition, % (no concentration beside the values) | 0.6% of 320,000 active | AID 2629; in the data active = inhibition mostly above about 10%, no sharp cut-off; inactive = mostly below about 6.7%
RanGTP-Impb inh: disruptors of Ran-importin-beta complex formation – biochemical, FRET, CFP-Ran, YFP-importin-beta, homogeneous, primary screen | cell-free CFP-Ran/YFP-importin-beta FRET ratio | inhibition, % (concentration not given with the values) | 1.1% of 300,000 active;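 active = more than half of the replicate wells show a fall in the fluorescence ratio signal beyond about 16%, limit read from the data, passing the limit was not always enough; inconclusive = exactly half of the replicate wells pass the set limit; inactive = fewer than half of replicates pass the limit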;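 note: 0% = DMSO wells and 100% = Ran loaded with GDP instead of GTP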
Runt-CBFb FRET: Runt domain-CBFb interaction inhibition. Q01196+Q13951. Cerulean-Runt/Venus-CBFb FRET ratio 530/480, 1 h. inhibition, % at 20 µM. 0.46% of 220,000 active. AID 1496;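 active = inhibition over about 50% at 20 µM in the single-dose screen, limit read from the data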;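 note: 0% = DMSO wells and 100% = excess unlabeled CBFb competitor control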
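Measured by: fluorescence energy transfer, 422 nm excitation, 530/480 nm emission; Assay system: Cerulean-Runt domain; Medium: Tris pH 7.5 buffer with BSA; Measure: loss of energy transfer signal; Controls: 5 µM unlabeled CBFb as full-inhibition high control; Incubation: protein complex preformed 1 h, compound exposure 1 h, room temperature, dark.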
EBV gp42 block: inhibitors of Epstein-Barr virus glycoprotein 42. inhibition, % (tested at 21.74 µM). Q1HVG2. Fluorescence polarization binding assay, mP read-out. AID 1085. 0.42% of 220,000 active; in the data active = inhibition above about 50%
Starred values were filed as active, the others as inactive; ? = inconclusive; · = no result shown; + = active, no number. Most compounds without a hit are left out; they make up all but 2.4% or so of the library.

SMILES	Runt-SMMHC FRET	MEX-5 binding	LANA-H2A inh	RanGTP-Impb inh	Runt-CBFb FRET	EBV gp42 block
CN1CCN(c2nc3ccccc3nc2C(C#N)C(=O)OC2CCCCC2)CC1 (configuration not stated)	2	1	4	15*	0	-4
Cc1c(Cl)c(=O)n2c(=O)c(Cl)c(C)n12	86*	-12	5	128*	21	31
CC1CCCN(c2nc3ccccc3nc2C(C#N)S(=O)(=O)c2ccccc2)C1 (configuration not stated)	-47	?	11	-3	-14	147*
CN(CC(=O)Nc1ccc(Cl)c(Cl)c1)C(=O)c1cccc2cccnc12	·	·	70*	·	·	·
CC1CCCC(NC(=O)Cn2cc(Br)ccc2=O)C1C (configuration not stated)	·	·	-1	·	·	·
Cc1cccc(C)c1NC(=O)C(c1ccc([N+](=O)[O-])cc1)N(C)C(=O)c1ccccn1 (configuration not stated)	-4	-4	-2	3	-3	-3
Cc1cc(Nc2ccccc2)c2c([N+](=O)[O-])ccc(C)c2n1	1	0	-4	?	-4	-1
COc1cccc(C(=O)Nc2ccc3c(c2)n(C)c(=O)n3C)c1	·	0	-1	0	·	·
O=C(COC(=O)Cn1cnc2ccccc21)Nc1cc2c(cc1Cl)C(=O)c1ccccc1C2=O	-6	1	0	1	3	-10
Cc1ccc(C)c(-n2c3nc(=O)n(C)c(=O)c-3cc3ccccc32)c1	81*	-1	-3	133*	13	-32
c1ccc(-c2nccc3ccccc23)cc1	·	1	1	0	·	·
CC(=O)c1sc2nc(-c3cccs3)ccc2c1N	83*	-10	-2	-38	28	35
CNC(=O)c1c(NC(=O)c2ccc(S(=O)(=O)N3CCCCC3)cc2)sc2c1CCN(C(C)C)C2	·	-13	0	93*	·	·
COc1cccc(CNC(=O)c2cccc(S(=O)(=O)N3CCN(c4ccc(F)cc4)CC3)c2)c1	·	-2	22*	·	·	·
COC1(OC)N=C(N)C2(C#N)C(c3ccccc3)NC(C)=CC12C#N (configuration not stated)	3	-6	-2	3	-1	-7
CC(=O)c1ccc(OC(=O)c2nc(-c3ccccc3)oc2C)cc1	·	2	-2	-1	·	·
CCOC(=O)c1c(NC(=O)CSc2nnc(-c3c[nH]c4ccccc34)n2C)sc2c1CCCC2	2	3	4	26*	1	-4
CC(=O)C1=C(O)C(=O)N(c2ccc(C(=O)O)cc2)C1c1ccc([N+](=O)[O-])cc1 (configuration not stated)	·	1	13*	5	·	·
CC1(NC(=O)NCc2ccco2)CCS(=O)(=O)C1 (configuration not stated)	-146	1	6	-3	1	-17
CN(CC(=O)Nc1ccc(Cl)cc1)C1=NS(=O)(=O)c2ccccc21	·	·	27*	·	·	·
Cc1ccc2nnnc(-c3ccccc3)c2c1	0	-2	-2	-2	-1	-3
CCCCCC(C(=O)O)C(C)CC(=O)NC1CCCCC1 (configuration not stated)	-4	1	3	3	-1	-15
Cc1cccn2c(=O)c3cc(C(N)=S)c(=N)n(CCCOC(C)C)c3nc12	65*	-8	1	174*	57*	-7
Cc1ccc(S(=O)(=O)N2CCOCC2)cc1NC(=O)CNCc1cccnc1	-17	-3	-3	2	2	-10
Cc1ccc(N=Nc2c(O)n(CN3CCOCC3)c3ccccc23)cc1	-86	-28*	-1	-4	-27	94*
SMILES	Runt-SMMHC FRET	MEX-5 binding	LANA-H2A inh	RanGTP-Impb inh	Runt-CBFb FRET	EBV gp42 block
COc1ccc(CCNC(=O)CS(=O)Cc2nc(-c3ccccc3F)oc2C)cc1OC (configuration not stated)	·	2	0	1	·	·
Cc1ccc(C)c(C(=O)Nc2cc(C)nn2-c2nc(C)cc(C)n2)c1	-1	-4	0	0	-2	2
O=C(CCc1c[nH]c2ccccc12)N/N=C/c1ccc2c(c1)OCO2	3	0	3	-1	1	-6
CCOC(=O)C(C)c1c(C(=O)c2ccc(C)nc2)c2ccccc2n1C (configuration not stated)	52*	4	-3	-1	4	3
CCN(CC(=O)Nc1c(F)cccc1F)C(=O)COc1cccc2c1OC(C)(C)C2	·	-1	0	1	·	·
Cc1ccc(C(=O)Nc2sc3c(c2C(=O)NCc2ccco2)CCCC3)cc1	7	-1	0	3	-1	-2
Cn1cc(/C=N\NC(=O)c2cccs2)c2ccccc21	0	3	17*	-3	1	-13
CCN(CC)C(=O)c1ccc(NS(=O)(=O)c2ccccc2)cc1	-3	1	7	0	-3	-8
CN1CCc2c(sc(/N=C/c3c[nH]c4ccccc34)c2C#N)C1	3	-1	38*	4	50	-41
O=C(COC(=O)c1cncc(Br)c1)NCc1ccc(Cl)cc1	-8	1	167*	3	-2	-2
Cc1ccc2c(c1)C(=O)CCN2	-152	-1	0	?	-41	3
Cc1cccc(NC(=S)N=Nc2c(O)n(CN3CCOCC3)c3ccccc23)c1C	-3	1	5	·	-4	-21
CCCCOn1c(C)c(C(C)=O)c2c3no[n+]([O-])c3ccc21	2	0	13*	-2	-3	-10
COc1ccccc1N1C(=O)S/C(=C\c2cc(C)n(C)c2C)C1=O	5	?	-5	1	6	31
COC(=O)c1ccc2c(=O)n(CCCCCC(=O)NCc3ccc4c(c3)OCO4)c(=O)[nH]c2c1	2	3	-4	35*	0	-28
CCc1c(C)c(C#N)c2nc3ccccc3n2c1Cl	-31	2	·	21*	-10	-19
CC(C)N1CCc2c(sc(NC(=O)c3ccc(S(=O)(=O)N(C)CC4CCCO4)cc3)c2C(N)=O)C1 (configuration not stated)	·	?	0	72*	·	·
NS(=O)(=O)c1ccc(-c2cccc(/C=C3\SC(=O)NC3=O)c2)cc1	·	-36*	-2	4	·	·
COc1ccc(CNC(=O)CCSCc2ccccc2Cl)c(OC)c1	2	2	0	1	1	-6
